Assay results as given in ChEMBL document CHEMBL1955783, “Identification and optimization of small molecule antagonists of vasoactive intestinal peptide receptor-1 (VIPR1)” (Bioorg Med Chem Lett, 2012).
Active and inactive are the calls of the source. The rule behind the calls is not given here.

Tests used:
NCI-H727 [1] = assay: Cytotoxicity against human NCI-H727 cells expressing VIPR1 up to 10 uM in presence of 2% serum; assay type: functional, cell-based
How it was run: (§1)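 Cell proliferation in H727, H1299 and Calu6 lines, chosen for high VIPR1 expression. Medium held 2% serum to limit albumin sequestration. Compounds were tested at concentrations up to 10 µM.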

[2] = target: T1, Vasoactive intestinal polypeptide receptor 1 (Rattus norvegicus, UniProt P30083); assay: Antagonist activity at vasoactive intestinal peptide receptor 1 in rat RKE cells assessed as inhibition of VIP-induced intracellular cAMP accumulation incubated for 15 mins prior to VIP-stimulation measured after 30 mins by HTRF assay
T1 sequence (P30083 whole entry): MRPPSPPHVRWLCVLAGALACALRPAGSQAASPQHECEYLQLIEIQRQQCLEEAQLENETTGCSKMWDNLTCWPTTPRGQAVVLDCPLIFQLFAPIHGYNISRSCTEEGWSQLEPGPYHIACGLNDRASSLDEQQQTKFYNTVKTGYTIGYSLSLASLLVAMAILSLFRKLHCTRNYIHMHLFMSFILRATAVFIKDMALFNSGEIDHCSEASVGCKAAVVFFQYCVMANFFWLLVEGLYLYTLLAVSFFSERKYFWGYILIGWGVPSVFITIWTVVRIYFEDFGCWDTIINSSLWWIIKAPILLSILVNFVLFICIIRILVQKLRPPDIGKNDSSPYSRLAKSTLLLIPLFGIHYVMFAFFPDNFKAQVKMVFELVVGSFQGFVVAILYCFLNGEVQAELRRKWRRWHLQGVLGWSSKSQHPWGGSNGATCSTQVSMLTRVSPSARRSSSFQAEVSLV

Calu-6 [3] = assay: Cytotoxicity against human Calu6 cells expressing VIPR1 up to 10 uM in presence of 2% serum; assay type: functional, cell-based; how it was run: as §1
NCI-H1299 [4] = assay: Cytotoxicity against human NCI-H1299 cells expressing VIPR1 up to 10 uM in presence of 2% serum; assay type: functional, cell-based; how it was run: as §1
[5] = target: T2, Vasoactive intestinal polypeptide receptor 1 (Rattus norvegicus) (UniProt P30083); assay: Displacement of [125I]VIP from vasoactive intestinal peptide receptor 1 in rat RKE cell membrane after 3 hrs by TopCount assay; assay type: cell membranes
T2 sequence (whole entry): T1 sequence (P30083 whole entry)
How it was run: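 Membranes from RKE-VIPR cells, 5 µg/well final, preincubated 10 min at room temperature with wheat germ agglutinin-coated PVT beads in 50 mM HEPES, 5 mM MgCl2, 1 mM CaCl2, 0.1% BSA. IC50 taken from a four-parameter logistic fit after subtracting nonspecific binding, defined with excess VIP.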

NCI-H1299 [6] = assay: Cytotoxicity against human NCI-H1299 cells expressing VIPR1 in presence of 2% serum; assay type: functional, cell-based; how it was run: as §1
NCI-H727 [7] = assay: Cytotoxicity against human NCI-H727 cells expressing VIPR1 in presence of 2% serum; assay type: functional, cell-based; how it was run: as §1
Calu-6 [8] = assay: Cytotoxicity against human Calu6 cells expressing VIPR1 in presence of 2% serum; assay type: functional, cell-based; how it was run: as §1
[9] = Plasma protein binding in human; assay type: ADME, cell-free; conditions: read-out: PPB (converted)
[10] = Plasma protein binding in mouse; assay type: ADME, cell-free; conditions: read-out: PPB (converted)

| Compound | IC50 [2] [nM] | Activity [5] | fraction unbound [9] | fraction unbound [10] | Activity (NCI-H727 [1]) | Activity (Calu-6 [3]) | Activity (NCI-H1299 [4]) | Activity (NCI-H1299 [6]) | Activity (NCI-H727 [7]) | Activity (Calu-6 [8]) |
| --- | --- | --- | --- | --- | --- | --- | --- | --- | --- | --- |
| CC(C)c1cc(C(C)(C)C)cc(-c2cccc(Cl)c2)c1CO | 100 | Active | – | – | inactive | inactive | inactive | – | – | – |
| Cc1ccc(-c2cc(C(C)(C)C)cc(C(C)C)c2CO)cc1 | 300 | Active | – | – | inactive | inactive | inactive | – | – | – |
| CC(C)c1cc(C(C)(C)C)cc(-c2ccccc2)c1CO | 390 | Active | – | – | inactive | inactive | inactive | – | – | – |
| CC(C)c1cc(C(C)(C)C)cc(-c2cccc(N(C)C)c2)c1CO | 310 | Active | – | – | inactive | inactive | inactive | – | – | – |
| CSc1cccc(-c2cc(C(C)(C)C)cc(C(C)C)c2CO)c1 | 170 | Active | – | – | inactive | inactive | inactive | – | – | – |
| CC(C)c1cc(C(C)(C)C)cc(-c2cccc(C(F)(F)F)c2)c1CO | > 50000 | Active | – | – | inactive | inactive | inactive | – | – | – |
| COc1ccc(-c2cc(C(C)(C)C)cc(C(C)C)c2CO)cc1 | 1300 | Active | – | – | inactive | inactive | inactive | – | – | – |
| CC(C)c1cc(C(C)(C)C)cc(-c2cccc3ccccc23)c1CO | 180 | Active | – | – | inactive | inactive | inactive | – | – | – |
| Cc1ccc(CCC(=O)Nc2sc3c(c2C#N)CCCC3)cc1 | 480 | Active | – | – | – | – | – | inactive | inactive | inactive |
| CC(C)c1cc(C(C)(C)C)cc(-c2ccccc2-c2ccccc2)c1CO | 3200 | Active | – | – | inactive | inactive | inactive | – | – | – |
| Cc1ccccc1-c1cc(C(C)(C)C)cc(C(C)C)c1CO | > 50000 | Active | – | – | inactive | inactive | inactive | – | – | – |
| N#Cc1c(NC(=O)C2CCCCC2)sc2c1CCCC2 | 470 | Active | – | – | – | – | – | inactive | inactive | inactive |
| N#Cc1c(NC(=O)C2CCCC2)sc2c1CCCC2 | 470 | Active | – | – | – | – | – | inactive | inactive | inactive |
| CC(C)c1cc(C(C)(C)C)cc(-c2ccc(Cl)cc2)c1CO | 290 | Active | – | – | inactive | inactive | inactive | – | – | – |

Continued, in another order:

| IC50 [2] [nM] | Activity [5] | fraction unbound [9] | fraction unbound [10] | Compound | Activity (NCI-H727 [1]) | Activity (Calu-6 [3]) | Activity (NCI-H1299 [4]) | Activity (NCI-H1299 [6]) | Activity (NCI-H727 [7]) | Activity (Calu-6 [8]) |
| --- | --- | --- | --- | --- | --- | --- | --- | --- | --- | --- |
| 200 | Active | – | – | COc1cccc(-c2cc(C(C)(C)C)cc(C(C)C)c2CO)c1 | inactive | inactive | inactive | – | – | – |
| 680 | Active | – | – | CC(C)c1cc(C(C)(C)C)cc(-c2ccc(-c3ccccc3)cc2)c1CO | inactive | inactive | inactive | – | – | – |
| 210 | Active | – | – | CC(C)c1cc(C(C)(C)C)cc(-c2cccc(-c3ccccc3)c2)c1CO | inactive | inactive | inactive | – | – | – |
| > 50000 | Active | – | – | CC(C)c1cc(C(C)(C)C)cc(-c2cccc(C#N)c2)c1CO | inactive | inactive | inactive | – | – | – |
| 740 | Active | 0.1 | 0.1 | CC(C)c1cc(C(C)(C)C)cc(-c2ccc(F)cc2)c1CO | inactive | inactive | inactive | – | – | – |
| 240 | Active | – | – | Cc1cccc(-c2cc(C(C)(C)C)cc(C(C)C)c2CO)c1 | inactive | inactive | inactive | – | – | – |
| 820 | Active | – | – | COc1ccccc1-c1cc(C(C)(C)C)cc(C(C)C)c1CO | inactive | inactive | inactive | – | – | – |
| 120 | Active | – | – | CC(C)c1cc(C(C)(C)C)cc(-c2ccc3ccccc3c2)c1CO | inactive | inactive | inactive | – | – | – |
| 81 | Active | – | – | Cc1ccc(-c2cc(C(C)(C)C)cc(C(C)C)c2CO)cc1C | inactive | inactive | inactive | – | – | – |
